From PubChem BioAssay
Efflux pump mplx = antifungal efflux pump inhibition, Nile Red retention; hit rate 0.44% among 330,000; AID 485275; S. cerevisiae Candida pump triplex; inhibition, % at 10 µM;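 active = plate passing quality check with inhibition over a set limit, or well fluorescence over plate mean plus 4 SD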;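 note: Nile Red retained in pooled yeast measured as flow cytometry median fluorescence; higher means more Nile Red kept so more efflux inhibition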
Tb MetRS inh = blocks T. brucei methionyl-tRNA synthetase activity; purified T. brucei MetRS, ATP depletion, Kinase-Glo luminescence; inhibition, % at 11.9 µM; hit rate 0.4% among 360,000; AID 624268;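 active = inhibition above a per-plate cutoff of the control wells' mean inhibition plus 3 SD, cut at about 5.5% in these data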
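Dosing: 11.9 µM compound single dose, 0.9% DMSO; Assay system: purified T. brucei MetRS enzyme; Measured by: Kinase-Glo luciferase luminescence reporting remaining unconsumed ATP; Schedule: 15 min plus 2 h at 25 °C.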
AHR act = activators of human aryl hydrocarbon receptor. AHR-responsive luciferase reporter cells, luminescence. activation, % at 5 µM. hit rate 2.5% among 320,000. AID 2796; in the data active = activation above about 47%
Target sequence (P35869 whole entry, looked up): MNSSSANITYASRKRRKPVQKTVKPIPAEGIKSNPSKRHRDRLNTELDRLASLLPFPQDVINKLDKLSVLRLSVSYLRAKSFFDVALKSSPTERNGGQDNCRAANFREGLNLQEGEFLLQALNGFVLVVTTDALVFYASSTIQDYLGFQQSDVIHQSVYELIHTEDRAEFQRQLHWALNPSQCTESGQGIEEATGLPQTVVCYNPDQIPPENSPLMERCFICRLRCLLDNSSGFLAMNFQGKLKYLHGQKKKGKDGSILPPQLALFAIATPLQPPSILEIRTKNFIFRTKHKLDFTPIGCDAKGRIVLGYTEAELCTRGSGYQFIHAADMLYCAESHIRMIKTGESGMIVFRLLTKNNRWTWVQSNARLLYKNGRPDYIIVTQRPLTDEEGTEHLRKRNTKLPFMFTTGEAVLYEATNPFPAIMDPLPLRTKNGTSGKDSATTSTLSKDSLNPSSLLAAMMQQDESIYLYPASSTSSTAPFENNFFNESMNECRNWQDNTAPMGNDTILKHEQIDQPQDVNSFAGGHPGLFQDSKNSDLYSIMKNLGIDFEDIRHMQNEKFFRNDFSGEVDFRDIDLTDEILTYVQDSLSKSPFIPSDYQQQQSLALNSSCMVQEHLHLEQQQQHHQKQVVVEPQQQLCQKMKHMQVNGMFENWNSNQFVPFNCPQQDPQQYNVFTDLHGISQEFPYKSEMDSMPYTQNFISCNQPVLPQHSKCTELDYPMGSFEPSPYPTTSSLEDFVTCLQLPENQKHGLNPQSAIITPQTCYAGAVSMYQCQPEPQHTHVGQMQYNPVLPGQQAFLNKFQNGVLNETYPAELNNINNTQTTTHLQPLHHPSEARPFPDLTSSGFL
TAG inh = reduces triacylglycerol accumulation in H9c2 cells; Nile Red lipid (TAG) fluorescence; cells loaded with 200 µM oleic acid; hit rate 0.66% among 230,000; inhibition, % at 12.5 µM;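 active = pattern-corrected inhibition of lipid staining of at least 50% with the nuclear-stain viability signal not falling by more than 50%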
SMARCA2 activ = SMARCA2 function activation, primary screen. AID 652017. MG213 cells, MMTV-luciferase reporter, dexamethasone, overnight. activation, % at 9.1 µM. hit rate 1% among 370,000; in the data active = activation above about 7.8%
Each line names hits and unclear results; the compound was inactive in the other large screens. This is a sample that favours compounds with a hit; in the whole collection about 4.1% have one here.

CCN(CC)c1ccc(/C=N/n2c(-c3ccccc3Br)n[nH]c2=S)cc1	none
CC(C)C(=O)N[C@H]1[C@H](O)CCC[C@]12C(=O)N(Cc1ccccc1)c1ccccc12	none (no result: Efflux pump mplx, Tb MetRS inh, AHR act, TAG inh)
CCCCCN1CCCCC(NC(=O)c2cc(OC)c(OC)c(OC)c2)C1=O (centres undefined)	none (no result: Efflux pump mplx, Tb MetRS inh, AHR act, TAG inh)
COc1ccc(N(CC(=O)Nc2ccc3c(c2)OCO3)S(=O)(=O)c2ccccc2)c(OC)c1	AHR act 63
Cc1ccc2[nH]c(-c3cccc(F)c3)cc(=O)c2c1	AHR act 50.2 (no result: TAG inh)
Cc1ccc(C)c(CSc2nc3[nH]ncc3c(=O)[nH]2)c1	AHR act 48
O=C(Nc1ccc2c(c1)oc1ccc(S(=O)(=O)N3CCCC3)cc12)C1CC1	none (no result: TAG inh)
COC(=O)[C@@]12CCCCC3=C1N(CCC3)C(=O)[C@H]2CC(=O)NCc1ccccc1	none (no result: Efflux pump mplx, Tb MetRS inh, AHR act, TAG inh)
O=C(Nc1cnc2ccccc2c1)c1cccc(-n2cnnn2)c1	AHR act 59
O=C1CCCc2nc3c(cc21)C(O)Oc1ccccc1-3 (centres undefined)	none
CNC(=S)N/N=C/c1ccccc1Cl	AHR act 60 (no result: TAG inh)
O=C(OC12CCCN(C1)/C(=C/c1ccc(Cl)cc1)C2)C1CCCCC1 (centres undefined)	none (no result: Efflux pump mplx, Tb MetRS inh, AHR act, TAG inh)
CC(C)(C)c1cc[n+](C2=C([O-])c3ccccc3C(=O)/C2=N\S(=O)(=O)c2cccs2)cc1	TAG inh 64
COc1ccccc1C(=O)NCC(=O)Nc1ccc2c(c1)CCC2	AHR act 69.9
COc1ccc(Nc2ncnc3ccc([N+](=O)[O-])cc23)c(OC)c1	none
Cc1n[nH]c(=S)n1/N=C/c1ccccc1OCc1ccc(Cl)cc1Cl	AHR act 49 (no result: TAG inh)
CC(=O)c1c(N)[nH]c(-c2ccccc2)nc1=S	AHR act 62 (no result: SMARCA2 activ)
COc1cc(NC(=O)C2CCCO2)c(OC)cc1NC(=O)c1ccccc1 (centres undefined)	AHR act 78.4
O=C(CSc1nc2c([nH]c3ccccc32)c(=O)n1-c1ccccc1)NCC1CCCO1 (centres undefined)	none
S=C(N/N=C/c1ccccc1Cl)Nc1ccccc1	AHR act 62 (no result: TAG inh)
COc1cccc(NC(=O)CSc2nc3c([nH]c4ccccc43)c(=O)n2C)c1	none
COc1ccc(OC)c(/C=N/NC(=O)c2cc3c(OC)c(OC)ccc3[nH]2)c1	AHR act 79 (no result: TAG inh)
CC(=O)c1cc(-c2ccc(Oc3ccccc3)cc2)c(=O)n2c1CCC2	none (no result: Efflux pump mplx, Tb MetRS inh, AHR act, TAG inh)
O=C1C[C@@H](O)[C@H](O)c2cccc(O)c21	none (no result: Efflux pump mplx, Tb MetRS inh, AHR act, TAG inh)
C=CCN(CC#Cc1ccc(C)cc1)Cc1ccc(OC)cc1OC	none (no result: Efflux pump mplx, Tb MetRS inh, AHR act, TAG inh)
CCOc1ccccc1C(=O)Nc1ccc2nc(C)[nH]c(=O)c2c1	none (no result: Efflux pump mplx, Tb MetRS inh, AHR act, TAG inh)
Cc1nc2c(ccc3nc(NC(=O)C4CC4)sc32)s1	none
CCN(CC)C(=O)c1ccc2c(c1)NC(=O)C(C)(C)O2	none (no result: Efflux pump mplx, Tb MetRS inh, AHR act, TAG inh)
COc1ccccc1Nc1ncnc2c1cnn2-c1cccc(C)c1	AHR act 51
COc1ccccc1NC(=O)c1csc2c1CCC(C)C2 (centres undefined)	AHR act 55
Cc1ccccc1NC(=S)NC(=O)c1cncc(Br)c1	none
CC1=C2N=C(N)N(Cc3ccccc3)C(Cc3ccccc3)C2n2c(=O)n(-c3ccccc3)c(=O)n2C1 (centres undefined)	none (no result: Efflux pump mplx, Tb MetRS inh, AHR act, TAG inh)
Cc1cccc(N2CCc3c2nc2ccc(Br)cc2c3N)c1	AHR act 108 (no result: TAG inh)
CC(C)=CCC/C(C)=C/COc1c2occc2cc2ccc(=O)oc12	AHR act 69 (no result: TAG inh)
Cc1ccc(C(=O)/C=C/c2c[nH]c3ccccc23)cc1	AHR act 52 (no result: TAG inh)
CC(=O)SC(C[N+](=O)[O-])c1cn(C(C)=O)c2ccccc12 (centres undefined)	AHR act 63
COc1ccc(Cl)cc1Nc1nc(C)cc(C)c1C(N)=O	AHR act 59.5
CCOC(=O)c1[nH]c2c(c1C)C(=O)CC(c1ccco1)C2 (centres undefined)	none
CN(C)c1ccc(NC(=O)c2ccc3nsnc3c2)cc1	none (no result: TAG inh)
CC(C)NC(=S)N=Nc1c(O)[nH]c2ccc([N+](=O)[O-])cc12	AHR act 60
COC(=O)C12C=C3CC(c4ccc(C)s4)=C3C(=O)N1Cc1[nH]c3ccccc3c1C2 (centres undefined)	none (no result: Efflux pump mplx, Tb MetRS inh, AHR act, TAG inh)
O=C1c2ccccc2C(=O)c2cc(NC(=O)C3CC3)ccc21	AHR act 168.4 (no result: TAG inh)
Cc1nn2c(NCc3ccccn3)cc(C(C)C)nc2c1-c1ccccc1	none
Cn1cncc1C#Cc1ccc2cc(CCO)oc(=O)c2c1	AHR act 48
CC(C)(C)n1[nH]c2c3c(ccc2c1=O)C(=O)c1ccccc1C3=O	AHR act 50
O=C(CCc1ccccc1)N[C@H]1[C@@H](OC(=O)c2ccco2)CCC[C@]12C(=O)N(Cc1ccccc1)c1ccccc12	none (no result: Efflux pump mplx, Tb MetRS inh, AHR act, TAG inh)
O=C(Cn1cnc([N+](=O)[O-])n1)N/N=C/c1cccc2ccccc12	none
COC(=O)[C@]12C[C@H](CC(=O)NCCc3ccccc3OC)C(=O)N(Cc3cccc4ccccc34)C1=C[C@H](C(C)C)O[C@@H]2C1CC1	none (no result: Efflux pump mplx, Tb MetRS inh, AHR act, TAG inh)
CSc1cccc(NC(=S)NC(=O)CCc2ccccc2)c1	AHR act 54 (no result: TAG inh)
CCCOc1cccc(C(=O)Nc2cccc(NC(=O)c3ccco3)c2)c1	AHR act 47.7
Cc1ccc(-n2c(SCc3c(Cl)cccc3Cl)nnc2-c2ccco2)cc1	none (no result: Efflux pump mplx, Tb MetRS inh, AHR act, TAG inh)
O=C(CN1CCOCC1)n1c2ccccc2c2ccccc21	none
CCCSc1ccc(C(=O)Nc2ccc(Cl)cc2)cn1	AHR act 60
c1ccc2c(Nc3nc(N4CCOCC4)c4ccccc4n3)cccc2c1	AHR act 71.1 (no result: TAG inh)
Cc1ccc(C(=O)Nc2nc3ccccc3n2CCN2CCCC2)cc1	AHR act 47
CC(=O)OCC(=O)NCC1CCN(C(=O)C(=O)c2cc3ccccc3o2)CC1	none (no result: Efflux pump mplx, Tb MetRS inh, AHR act, TAG inh)
CNC(=O)c1ccsc1NC(=O)c1ccccc1	AHR act 49.4
O=C(CCc1ccccc1)Nc1cccc([N+](=O)[O-])c1	none
COc1ccccc1CC(=O)Nc1ccc2c(c1)CCC2	none
CC1CCN(c2nc3nonc3nc2Nc2ccc(F)cc2)CC1	AHR act 49.9
COc1ccc(Sc2cccc(Cl)c2)c(C(=O)O)c1	none (no result: Efflux pump mplx, Tb MetRS inh, AHR act, TAG inh)
O=C(Nc1ccc2c(c1)OCO2)c1noc2c1CCCC2	AHR act 55.0 (no result: TAG inh)
COc1ccc(NS(=O)(=O)c2ccc(OC)c(OC)c2)cc1OC	none
COc1ccc2sc(-c3ccccc3OC)c(-c3ccc(SC)cc3)c2c1	none (no result: Efflux pump mplx, AHR act, TAG inh)
COc1ccccc1NC(=O)c1oc2ccc(C)cc2c1C	AHR act 60
O=C1c2ccc3c4c(ccc(c24)C(=O)N1c1cccc(O)c1)C(=O)N(c1cccc(O)c1)C3=O	TAG inh 67.9
COCCCNC(=O)C[C@H]1C[C@@]2(C(=O)OC)C(=C[C@H](C(C)(C)C)O[C@@H]2C)N(CCC2=CCCCC2)C1=O	none (no result: Efflux pump mplx, Tb MetRS inh, AHR act, TAG inh)
Cc1ccc(Cn2c(=O)n(Cc3ccc(C(=O)NCC4COC4)cc3)c(=O)c3ccccc32)cc1	none (no result: Efflux pump mplx, Tb MetRS inh, AHR act, TAG inh)
COC(=O)C1=C(C)N(Cc2ccc(C(F)(F)F)cc2)C(=NCc2ccc3c(c2)OCO3)NC1c1ccccc1 (centres undefined)	none (no result: Efflux pump mplx, Tb MetRS inh, AHR act, TAG inh)
Cc1cc(C)cc(NC2=NC3(CCCCC3)N=C(N)N2)c1	AHR act 55.7
